Experimental data from ChEMBL document CHEMBL1129574, “Synthesis, structure-activity relationships, and pharmacokinetic properties of dihydroorotate dehydrogenase inhibitors: 2-cyano-3-cyclopropyl-3-hydroxy-N-[3'-methyl-4'-(trifluoromethyl)phenyl ] propenamide and related compounds” (J Med Chem, 1996).

Assays:
[1] = t1/2 in mouse plasma after oral dose (30/mg/Kg); format: ADME, organism-based
In short: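 Male CD-1 mice (25–32 g, n=5/time point) gavaged orally 30 mg/kg (10 mL/kg). Blood by exsanguination under ether at 0, 1, 3, 6, 24, 48, 72 h, pooled per time point, heparinized; plasma stored −20 °C. Drug quantified by reversed-phase HPLC (ODS, pH 7 phosphate/acetonitrile 65:35, UV 300 nm) with internal standard and spiked-plasma calibration.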

Rattus norvegicus [2] = test: In vivo for its ability to inhibit delayed type hypersensitivity in rat following 10 mg/kg administration.
Mus musculus [3] = test: In vivo for its ability to inhibit delayed type hypersensitivity in mouse following 30 mg/kg administration.; format: functional
In short: (§1)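 Male CD-1 mice (25–30 g, n = 8-16) sensitized day 0 by s.c. 1 mg methylated BSA in saline/Freund's complete adjuvant; negative controls saline/FCA. Day 7 challenge: MBSA 0.1 mg into right hind footpad, saline in left. Oral dosing once daily days 4–6 plus twice on day 7 (1 h before, 6 h after challenge). Paw edema read 24 h post-challenge; Student's t-test.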

[4] = t1/2 in rat plasma after oral dose (10 mg/kg); format: ADME, organism-based
In short: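 Male Wistar CFHB rats (190–220 g, n=3/time point) given 10 mg/kg orally by gavage (10 mL/kg). Cardiac-puncture blood under ether at 0, 1, 3, 6, 24, 48, 72 h, individual heparinized samples; plasma kept at −20 °C. Levels by HPLC (ODS column, 0.1 M pH 7 phosphate 65%/acetonitrile 35%, UV 300 nm), internal standard, peak-area calibration from spiked blank plasma.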

[5] = target: Dihydroorotate dehydrogenase (quinone), mitochondrial (Mus musculus, UniProt O35435); test: Inhibitory concentration tested on enzyme dihydroorotate dehydrogenase in mouse
[6] = target: Dihydroorotate dehydrogenase (quinone), mitochondrial (Rattus norvegicus, UniProt Q63707); test: Inhibitory concentration tested against enzyme dihydroorotate dehydrogenase in rat
Rattus norvegicus [7] = test: Compound was tested in vivo for its ability to inhibit DTH(delayed type hypersensitivity )in rat at a concentration of 3 mg/kg; format: functional
In short: (§2)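 Male CFHB rats (160-180 g, n=7-12) sensitized day 0 by tail-base s.c. FCA (0.4 mg M. tuberculosis in liquid paraffin); controls got incomplete adjuvant. Day 7 challenge: soluble M. tuberculosis extract 0.4 mg into right hind footpad, saline in left. Oral dosing once daily days 4-6 and twice day 7 (1 h before, 6 h after). Edema read at 24 h; Student's t-test.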

Rattus norvegicus [8] = test: Compound was tested in vivo for its ability to inhibit DTH(delayed type hypersensitivity ) in rat at a concentration of 50 mg/kg; format: functional; in short: as §2
Mus musculus [9] = test: Compound was tested in vivo for its ability to inhibit DTH(delayed type hypersensitivity ) in mouse at a concentration of 30 mg/kg; format: functional; in short: as §1
Mus musculus [10] = test: Compound was tested in vivo for its ability to inhibit DTH(delayed type hypersensitivity ) in mouse at a concentration of 100 mg/kg; format: functional; in short: as §1
Mus musculus [11] = test: In vivo ability to inhibit delayed type hypersensitivity in mouse at a concentration of 100 mg/kg; format: functional; in short: as §1
Rattus norvegicus [12] = test: In vivo ability to inhibit delayed type hypersensitivity in rat at a concentration of 50 mg/kg; format: functional; in short: as §2
Rattus norvegicus [13] = test: Compound was tested in vivo for its ability to inhibit DTH(delayed type hypersensitivity ) in rat at a concentration of 3 mg/kg; format: functional; in short: as §2

Dihydroorotate dehydrogenase (quinone), mitochondrial (Rattus norvegicus, UniProt Q63707), sequence (Q63707 whole entry): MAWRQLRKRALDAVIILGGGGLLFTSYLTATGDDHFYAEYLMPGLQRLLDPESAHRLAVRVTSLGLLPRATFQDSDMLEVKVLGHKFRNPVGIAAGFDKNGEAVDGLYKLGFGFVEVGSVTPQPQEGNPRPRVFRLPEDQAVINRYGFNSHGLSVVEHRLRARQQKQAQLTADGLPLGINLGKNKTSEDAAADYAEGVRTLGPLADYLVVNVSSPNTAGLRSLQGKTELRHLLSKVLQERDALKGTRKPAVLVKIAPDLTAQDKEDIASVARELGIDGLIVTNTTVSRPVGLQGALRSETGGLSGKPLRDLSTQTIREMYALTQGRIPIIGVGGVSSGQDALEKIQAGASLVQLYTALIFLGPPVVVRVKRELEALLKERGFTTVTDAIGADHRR
Dihydroorotate dehydrogenase (quinone), mitochondrial (Mus musculus, UniProt O35435), sequence (O35435 whole entry): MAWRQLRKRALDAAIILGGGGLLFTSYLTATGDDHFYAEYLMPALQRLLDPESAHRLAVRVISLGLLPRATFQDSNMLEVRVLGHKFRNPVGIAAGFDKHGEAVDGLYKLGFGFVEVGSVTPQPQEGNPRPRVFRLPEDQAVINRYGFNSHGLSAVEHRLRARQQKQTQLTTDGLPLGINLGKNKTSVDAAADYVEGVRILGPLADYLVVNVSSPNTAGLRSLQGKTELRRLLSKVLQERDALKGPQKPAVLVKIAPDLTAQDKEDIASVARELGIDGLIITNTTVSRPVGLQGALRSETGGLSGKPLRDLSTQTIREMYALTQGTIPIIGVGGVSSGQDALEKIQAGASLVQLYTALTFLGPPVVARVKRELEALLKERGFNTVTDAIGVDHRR

| SMILES | half-life [1] [h] | inhibition in vivo at 10 mg/kg (Rattus norvegicus [2]) [%] | inhibition in vivo at 30 mg/kg (Mus musculus [3]) [%] | half-life [4] [h] | IC50 [5] [µM] | IC50 [6] [µM] | inhibition in vivo at 3 mg/kg (Rattus norvegicus [7]) [%] | inhibition in vivo at 50 mg/kg (Rattus norvegicus [8]) [%] | inhibition in vivo at 30 mg/kg (Mus musculus [9]) [%] | inhibition in vivo at 100 mg/kg (Mus musculus [10]) [%] | inhibition in vivo at 100 mg/kg (Mus musculus [11]) [%] | inhibition in vivo at 50 mg/kg (Rattus norvegicus [12]) [%] | inhibition in vivo at 3 mg/kg (Rattus norvegicus [13]) [%] |
| --- | --- | --- | --- | --- | --- | --- | --- | --- | --- | --- | --- | --- | --- |
| N#C/C(C(=O)Nc1ccc(C#Cc2ccc(Cl)cc2)cc1)=C(/O)C1CC1 | 68 | 61 | 61 | 84 | 5 | – | – | – | – | – | – | – | – |
| Cc1cc(Cl)ccc1NC(=O)/C(C#N)=C(\O)C1CC1 | – | 30 | 54 | – | 3.72 | 1.25 | – | – | – | – | – | – | – |
| Cc1cc(NC(=O)/C(C#N)=C(\O)C2CC2)ccc1C(F)(F)C(F)(F)F | 11 | – | 65 | 10 | 0.282 | 0.011 | 70 | – | – | – | – | – | – |
| N#C/C(C(=O)Nc1cccc(C(F)(F)F)c1)=C(/O)C1CC1 | – | – | – | – | 0.525 | 0.479 | – | 49 | 41 | – | – | – | – |
| N#CCc1ccc(NC(=O)/C(C#N)=C(\O)C2CC2)cc1 | – | – | – | – | 37.2 | 4.57 | – | 3 | – | 36 | – | – | – |
| N#C/C(C(=O)Nc1ccc(C(F)(F)F)cn1)=C(/O)C1CC1 | 5 | – | – | 7 | 0.158 | 0.017 | 40 | – | – | – | 67 | – | – |
| N#C/C(C(=O)Nc1cccc(Cl)c1)=C(/O)C1CC1 | 2 | – | – | 3 | 3 | 0.343 | – | 25 | – | 55 | – | – | – |
| Cc1ccc(NC(=O)/C(C#N)=C(\O)C2CC2)cc1 | – | – | – | – | 0.288 | 0.234 | – | 28 | – | 47 | – | – | – |
| N#C/C(C(=O)Nc1ccccc1)=C(/O)C1CC1 | – | – | – | – | 1.58 | 2 | – | 43 | 25 | – | – | – | – |
| C=C/C(O)=C(\C#N)C(=O)Nc1ccc(C(F)(F)F)cc1 | – | – | – | – | – | 0.023 | – | 74 | – | – | 7 | – | – |
| N#C/C(C(=O)Nc1ccc(-c2cccs2)cc1)=C(/O)C1CC1 | – | 34 | – | – | 2.51 | 0.631 | – | – | – | – | – | – | – |
| C=C(C)/C(O)=C(\C#N)C(=O)Nc1ccc(C(F)(F)F)cc1 | 13 | – | – | 7 | 0.195 | 0.251 | – | 78 | – | 54 | – | – | – |
| N#C/C(C(=O)Nc1ccccc1C(F)(F)F)=C(/O)C1CC1 | – | – | – | – | > 100 | > 100 | – | -4 | – | -10 | – | – | – |
| N#C/C(C(=O)Nc1ccc(Oc2ccc(Cl)cc2)cc1)=C(/O)C1CC1 | 21 | 31 | 63 | 39 | 0.832 | 1.51 | – | – | – | – | – | – | – |
| C/C=C/C(O)=C(\C#N)C(=O)Nc1ccc(C(F)(F)F)cc1 | – | – | – | – | 4.27 | 1.41 | – | 16 | – | 54 | – | – | – |
| N#C/C(C(=O)Nc1ccc(C(F)(F)F)cc1)=C(/O)C1CC1 | 28 | 53 | 85 | 8 | 0.047 | 0.021 | – | – | – | – | – | – | – |
| Cc1cc(NC(=O)/C(C#N)=C(\O)C2CC2)ccc1OC(F)(F)F | 14 | – | 61 | 4 | 0.178 | 0.018 | 46 | – | – | – | – | – | – |
| Cc1cc(NC(=O)/C(C#N)=C(\O)C2CC2)ccc1Br | 2 | – | – | 4 | 0.063 | 0.05 | – | – | – | – | 86 | 66 | – |
| Cc1cc(NC(=O)/C(C#N)=C(\O)C2CC2)ccc1C(F)(F)F | 8 | 59 | 81 | 4 | 0.055 | 0.014 | – | – | – | – | – | – | – |
| N#C/C(C(=O)Nc1ccc(Cl)nc1)=C(/O)C1CC1 | – | – | 9 | – | 1.78 | – | – | – | – | – | – | 71 | – |

| SMILES | half-life [1] [h] | inhibition in vivo at 10 mg/kg (Rattus norvegicus [2]) [%] | inhibition in vivo at 30 mg/kg (Mus musculus [3]) [%] | half-life [4] [h] | IC50 [5] [µM] | IC50 [6] [µM] | inhibition in vivo at 3 mg/kg (Rattus norvegicus [7]) [%] | inhibition in vivo at 50 mg/kg (Rattus norvegicus [8]) [%] | inhibition in vivo at 30 mg/kg (Mus musculus [9]) [%] | inhibition in vivo at 100 mg/kg (Mus musculus [10]) [%] | inhibition in vivo at 100 mg/kg (Mus musculus [11]) [%] | inhibition in vivo at 50 mg/kg (Rattus norvegicus [12]) [%] | inhibition in vivo at 3 mg/kg (Rattus norvegicus [13]) [%] |
| --- | --- | --- | --- | --- | --- | --- | --- | --- | --- | --- | --- | --- | --- |
| N#C/C(C(=O)Nc1ccc(-c2ccc(F)cc2)cc1)=C(/O)C1CC1 | – | 79 | 53 | – | 8.51 | 2.14 | – | – | – | – | – | – | – |
| Cc1cc(NC(=O)/C(C#N)=C(\O)C2CC2)ccc1Cl | 8 | 42 | 41 | 2 | 0.04 | 0.033 | – | – | – | – | – | – | – |
| N#C/C(C(=O)Nc1ccc(C(=O)c2ccc(Cl)cc2)cc1)=C(/O)C1CC1 | – | -19 | 4 | – | 0.562 | 0.59 | – | – | – | – | – | – | – |
| N#C/C(C(=O)Nc1ccc(Br)cn1)=C(/O)C1CC1 | 7 | 66 | 4 | 13 | – | 0.037 | – | – | – | – | – | – | – |
| CC(=O)c1ccc(NC(=O)/C(C#N)=C(\O)C2CC2)cc1 | 4 | 59 | – | 6 | 3.8 | 0.068 | – | – | – | – | 32 | – | – |
| N#C/C(C(=O)Nc1ccc(-c2nc(C(F)(F)F)cs2)cc1)=C(/O)C1CC1 | – | 30 | – | – | 50 | 3 | – | – | – | – | – | – | – |
| CS(=O)(=O)c1ccc(NC(=O)/C(C#N)=C(\O)C2CC2)cc1 | – | – | – | – | 15.1 | – | – | 50 | – | 36 | – | – | – |
| N#C/C(C(=O)Nc1ccc(Cl)cc1)=C(/O)C1CC1 | 21 | – | – | 22 | 0.036 | – | – | – | – | – | – | – | 74 |
| CSc1ccc(NC(=O)/C(C#N)=C(\O)C2CC2)cc1 | < 2 | – | – | < 1 | 0.445 | 0.013 | – | 60 | – | 46 | – | – | – |
| N#C/C(C(=O)Nc1ccccc1Cl)=C(/O)C1CC1 | – | – | – | – | 16.6 | 13.3 | – | -12 | – | 43 | – | – | – |
| N#C/C(C(=O)Nc1ccc(Oc2ccc(C(F)(F)F)cc2)cc1)=C(/O)C1CC1 | – | 39 | -17 | – | 1.51 | 3.55 | – | – | – | – | – | – | – |
| C=CC/C(O)=C(\C#N)C(=O)Nc1ccc(C(F)(F)F)cc1 | 23 | – | – | 4 | 0.063 | 0.107 | – | 79 | 75 | – | – | – | – |
| C#C/C(O)=C(\C#N)C(=O)Nc1ccc(C(F)(F)F)cc1 | – | – | – | – | 2.09 | 0.5 | – | 4 | – | 45 | – | – | – |
| N#C/C(C(=O)Nc1ccc(S(=O)(=O)C(F)(F)F)cc1)=C(/O)C1CC1 | 14 | – | – | 14 | 0.089 | 0.003 | – | – | 43 | – | – | – | 66 |
| CCc1cc(NC(=O)/C(C#N)=C(\O)C2CC2)ccc1C(F)(F)F | 6 | 74 | 61 | 6 | 0.071 | 0.04 | – | – | – | – | – | – | – |
| C[S+]([O-])c1ccc(NC(=O)/C(C#N)=C(\O)C2CC2)cc1 (configuration not stated) | – | – | – | – | 22.4 | 0.832 | – | 71 | – | 1 | – | – | – |
| Cc1cc(NC(=O)/C(C#N)=C(\O)C2CC2)ccc1C#N | 7 | 50 | 66 | 6 | 0.036 | 0.028 | – | – | – | – | – | – | – |
| N#C/C(C(=O)Nc1ccc([S+]([O-])C(F)(F)F)cc1)=C(/O)C1CC1 (configuration not stated) | 3 | – | – | 3 | 0.417 | 0.016 | – | – | 25 | – | – | – | 75 |
| N#C/C(C(=O)Nc1ccc(/C=C/c2ccc(Cl)cc2)cc1)=C(/O)C1CC1 | 43 | – | – | > 30 | 12.6 | – | – | – | – | – | 69 | 46 | – |
| Cc1oncc1C(=O)Nc1ccc(C(F)(F)F)cc1 [LEFLUNOMIDE] | – | 78 | 84 | – | 0.03 | 0.009 | – | – | – | – | – | – | – |
